The text below walks through data of ChEMBL document CHEMBL3044971, “Dialkoxybenzene and dialkoxyallylbenzene feeding and oviposition deterrents against the cabbage looper, Trichoplusia ni: potential insect behavior control agents” (J Agric Food Chem, 2010).

The structures appear in SMILES notation.

The test system of data set [1] is Trichoplusia ni. To be noted: in vivo, 24 h.
Data set [2] concerns Trichoplusia ni. Briefly: Feeding deterrent activity against freshly molted third-instar larval stage of Trichoplusia ni (cabbage looper) in compound pretreated cabbage leaves after 3 to 5 hr by leaf disk choice bioassay. Format: functional, organism-based. The procedure, abridged: (§1)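 Leaf-disk choice test on greenhouse cabbage (Stonehead) leaves from 5-6-week plants. Freshly molted third-instar T. ni from a diet-reared colony (>50 generations) were starved 4-5 h. One disk had 10 μL test solution painted on each side, the other carrier solvent only. There were 25 larvae per treatment. Run ended at ~50% control disk eaten (3-5 h). Deterrence = (C−T)/(C+T)×100 from consumed areas.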

Data set [3] relates to Trichoplusia ni. The data set can be described thus: Feeding deterrent activity against freshly molted third-instar larval stage of Trichoplusia ni (cabbage looper) in compound pretreated cabbage leaves at 50 ug/cm2 after 3 to 5 hr by leaf disk choice bioassay. The format is functional. An outline of the steps: as §1
Data set [4] concerns Trichoplusia ni. The data set can be described thus: Oviposition deterrent activity against adult female Trichoplusia ni (cabbage looper) moths introduced along with male moths into oviposition cage containing compound pretreated cabbage leaves assessed as eggs laying on the leaf disks at 0.25% after 48 hr. Format: functional. An outline of the steps:
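Choice test: one male and one female moth were caged with a control and a treated cabbage leaf (~100-110 cm²). Each side was sprayed with 0.5 mL MeOH or methanolic test solution at 0.25%. Values are mean ± SE, N = 35-40.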

As for `C=CCOc1cccc(OCC=C)c1`, in data set [1], the mortality turned out to be 13%. Besides, in data set [2], the DC50 came out at 20 microg/cm2. Further, the Activity in data set [3] is 97%; in data set [4], 26%.

Usually mortality stands for the percentage killed.
